Laboratory results taken from BindingDB's records for doi:10.1016/j.ejmech.2013.12.052 (Jaypee University of Information Technology, 2014).

Target: T1, Inhibitor of nuclear factor kappa-B kinase subunit beta (Homo sapiens, UniProt O14920)
T1 sequence (O14920 whole entry): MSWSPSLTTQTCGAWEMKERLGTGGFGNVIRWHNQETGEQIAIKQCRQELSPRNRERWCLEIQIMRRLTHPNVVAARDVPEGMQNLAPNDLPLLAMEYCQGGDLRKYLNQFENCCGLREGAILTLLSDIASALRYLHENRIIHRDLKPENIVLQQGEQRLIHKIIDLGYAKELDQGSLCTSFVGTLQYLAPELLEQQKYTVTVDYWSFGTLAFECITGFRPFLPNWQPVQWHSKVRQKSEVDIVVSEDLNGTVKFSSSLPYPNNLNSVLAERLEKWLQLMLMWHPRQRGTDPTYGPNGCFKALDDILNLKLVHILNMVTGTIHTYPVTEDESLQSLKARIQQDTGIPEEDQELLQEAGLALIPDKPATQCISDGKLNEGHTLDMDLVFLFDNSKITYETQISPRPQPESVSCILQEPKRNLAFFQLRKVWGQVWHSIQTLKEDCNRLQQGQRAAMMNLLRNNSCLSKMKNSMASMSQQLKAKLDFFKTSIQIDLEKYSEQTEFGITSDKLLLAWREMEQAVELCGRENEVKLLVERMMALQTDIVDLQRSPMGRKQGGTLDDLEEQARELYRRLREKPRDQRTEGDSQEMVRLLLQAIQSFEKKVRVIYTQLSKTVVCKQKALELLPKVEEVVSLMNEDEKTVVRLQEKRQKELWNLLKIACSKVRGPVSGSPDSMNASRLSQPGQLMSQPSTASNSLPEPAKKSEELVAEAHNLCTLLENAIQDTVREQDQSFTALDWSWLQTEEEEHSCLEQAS
Assay: Inhibition of FLAG-tagged human recombinant IKKbeta phosphorylation expressed in baculovirus infected insect Sf9 cells after 1 hr by luminescence assay
Method in brief: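 Reaction run 1 h at room temperature in 25 mmol/l HEPES pH 7.5, 10 mmol/l Mg acetate, DTT, 0.01% BSA and 0.01% Tween20, with 500 nmol ATP and GST-IκBα substrate. Kinase-Glo added, 10 min, luminescence from remaining ATP measured.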

IC50 [nM] | SMILES
940 | CC(C)=CC(=O)O[C@@H]1CC(C)(C)C[C@H]2C3=CC[C@@H]4[C@@]5(C)CC[C@H](OC(=O)/C=C/c6ccccc6)C(C)(C)[C@@H]5CC[C@@]4(C)[C@]3(C)CC[C@@]12C(=O)O
1200 | C/C=C(\C)C(=O)O[C@@H]1CC(C)(C)C[C@H]2C3=CC[C@@H]4[C@@]5(C)CC[C@H](OC(=O)/C=C/c6ccccc6)C(C)(C)[C@@H]5CC[C@@]4(C)[C@]3(C)CC[C@@]12C(=O)O

SMILES | IC50 [nM]
C/C=C(\C)C(=O)O[C@@H]1CC(C)(C)C[C@H]2C3=CC[C@@H]4[C@@]5(C)CC[C@H](O)C(C)(C)[C@@H]5CC[C@@]4(C)[C@]3(C)CC[C@@]12C(=O)O | 2620
